The target of assay [1] is T1, Peroxisome proliferator-activated receptor alpha (Homo sapiens, UniProt Q07869).
T1 sequence (Q07869 whole entry): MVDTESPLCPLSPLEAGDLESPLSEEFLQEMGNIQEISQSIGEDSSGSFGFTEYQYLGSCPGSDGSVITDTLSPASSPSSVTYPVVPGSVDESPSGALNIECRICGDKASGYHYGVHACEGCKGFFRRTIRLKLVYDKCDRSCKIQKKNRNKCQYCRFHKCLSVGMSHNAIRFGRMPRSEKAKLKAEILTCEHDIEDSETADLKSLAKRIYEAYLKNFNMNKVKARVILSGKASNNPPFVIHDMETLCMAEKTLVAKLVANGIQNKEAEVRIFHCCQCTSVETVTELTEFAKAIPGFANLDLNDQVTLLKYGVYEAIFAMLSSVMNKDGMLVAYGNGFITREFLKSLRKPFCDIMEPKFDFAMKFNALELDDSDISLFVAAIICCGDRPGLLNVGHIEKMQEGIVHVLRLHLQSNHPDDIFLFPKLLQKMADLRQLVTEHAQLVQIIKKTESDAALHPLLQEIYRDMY
The assay is described as follows: Binding affinity towards peroxisome proliferator activated receptor alpha (PPAR alpha); Not active. In short, it runs like this:
(§1)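 Scintillation proximity (SPA) radioligand binding assay run at 15 C. The IC50 is converted to an apparent Ki with the Cheng-Prusoff equation.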

The target of assay [2] is T1, Peroxisome proliferator-activated receptor alpha. Put plainly: Binding affinity towards human peroxisome proliferator activated receptor alpha (PPAR alpha) by HTRF assay; Not active. A general note: Time-resolved FRET reads energy transfer from a long-lived donor to a nearby acceptor.
Assay [3] concerns Rattus norvegicus. Put plainly: Body weight of Sprague-Dawley rat after 30 mg/kg peroral administration. The conditions noted are these: route oral, 30 mg/kg.
The test system of assay [4] is Rattus norvegicus. Put plainly: Total Cholesterol change in Sprague-Dawley rat after 30 mg/kg peroral administration. As to conditions: route oral; call rule not given here.
The test system of assay [5] is Rattus norvegicus. The assay is described as follows: Brown adipose tissue weight in Sprague-Dawley rat after 30 mg/kg peroral administration. The conditions noted are these: route oral, 30 mg/kg.
The target in assay [6] is T2, Peroxisome proliferator-activated receptor gamma (Homo sapiens, UniProt P37231).
T2 sequence (P37231 whole entry): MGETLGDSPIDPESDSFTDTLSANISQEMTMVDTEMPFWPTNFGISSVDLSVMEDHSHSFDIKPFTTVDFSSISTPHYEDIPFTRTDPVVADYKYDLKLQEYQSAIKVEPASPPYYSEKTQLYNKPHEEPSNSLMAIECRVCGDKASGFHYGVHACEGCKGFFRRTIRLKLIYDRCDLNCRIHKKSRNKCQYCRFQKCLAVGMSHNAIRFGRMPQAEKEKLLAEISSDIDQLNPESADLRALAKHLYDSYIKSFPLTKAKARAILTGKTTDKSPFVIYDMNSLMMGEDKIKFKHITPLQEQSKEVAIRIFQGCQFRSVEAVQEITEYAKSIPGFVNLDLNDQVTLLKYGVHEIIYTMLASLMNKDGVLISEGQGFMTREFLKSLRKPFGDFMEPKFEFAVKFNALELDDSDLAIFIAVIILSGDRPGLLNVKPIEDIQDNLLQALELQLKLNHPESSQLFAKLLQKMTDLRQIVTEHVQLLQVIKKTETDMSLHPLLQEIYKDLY
The assay is described as follows: Binding affinity towards peroxisome proliferator activated receptor gamma (PPAR gamma); weakly active.

In assay [7] the target is T2, Peroxisome proliferator-activated receptor gamma. The assay is described as follows: Binding affinity towards human peroxisome proliferator activated receptor gamma (PPAR gamma) was determined by HTRF assay; weakly active.
The target of assay [8] is T1, Peroxisome proliferator-activated receptor alpha. Put plainly: Binding affinity towards peroxisome proliferator activated receptor alpha (PPAR alpha); weakly active.
Assay [9] has as its system Mus musculus. The assay is described as follows: Fasting plasma glucose levels after 30 mg/kg peroral administration in db/db Mouse. The conditions noted are these: route oral. The format is functional. In short, it runs like this:
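db/db (lepr db-3J/lepr db-3J) mice dosed orally once daily for 11 days; fasting plasma glucose measured at day 11. Correction is expressed as mean glucose lowering, as a percentage of the difference between vehicle-treated db/db and lean control mice.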

For assay [10], the target named is T1, Peroxisome proliferator-activated receptor alpha. Put plainly: Binding affinity towards human peroxisome proliferator activated receptor gamma (PPAR alpha) by HTRF assay; Weakly active.
In assay [11] the target is T2, Peroxisome proliferator-activated receptor gamma. The assay is described as follows: Binding affinity towards peroxisome proliferator activated receptor gamma (PPAR gamma); Not active. In short, it runs like this:
as §1

Several values for one entry are separate records, joined by “and”; a condition that tells them apart may be missing. Equal values may be shown once.

Regarding `CN(CCOc1ccc(CC2SC(=O)NC2=O)cc1)c1ccccn1.O=C(O)/C=C\C(=O)O` (configuration not stated) [ROSIGLITAZONE MALEATE], the Ki result in assay [1] and in assay [2] was “Not Active” each time. Besides, the Body weight in assay [3] is 310 g and 322 g. This molecule displayed a Change in assay [4] of 1%. In [5], the BAT weight was 0.74 g and 0.63 g.
On to `CCCc1c(OC(C(=O)O)c2ccccc2)ccc(C(=O)CC)c1O` (configuration not stated), for which the Ki result in [6], in assay [7] and in [8] was “Partially active” throughout.
For the molecule `Cc1cccc(Nc2cc(Cl)nc(SCC(=O)O)n2)c1C` [PIRINIXIC ACID], the FPG correction in [9] was found to be 20%. For the same molecule, the EC50 entry in assay [10] is given as “Partially active”. In addition, the Ki entry in assay [1] and in assay [11] was “Not Active” throughout.

These data come from ChEMBL document CHEMBL1136228 (Bioorg Med Chem Lett, 2003).
